Tests used:
Rattus norvegicus [1] = assay: Antiinflammatory activity by rat Carrageenan edema assay at 50 mg/kg peroral administration (3h edema).; assay type: functional; conditions: route oral
Summary of the method: (§1)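 Groups of six male Sprague-Dawley rats (150-165 g) were dosed po in 0.5% methyl cellulose. One hour later, 0.1 mL of 1% carrageenan was injected subplantar into the right hind paw. Edema was taken as the 3 h paw volume minus the zero-time volume and expressed as percent change versus vehicle; screening dose was 50 mg/kg po.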

Rattus norvegicus [2] = assay: Antiinflammatory activity by rat adjuvant arthritis assay at 30 mg/kg peroral administration (uninjected paw at day 16).; conditions: route oral
Cyclooxygenase [3] = molecular target: T1, Cyclooxygenase (Rattus norvegicus, UniProt P35355+Q63921); assay: Prostaglandin G/H synthase Inhibitory activity against rat polymorphonuclear leucocytes from female wistar rat, by using TXB2.
T1 sequence (P35355 whole entry): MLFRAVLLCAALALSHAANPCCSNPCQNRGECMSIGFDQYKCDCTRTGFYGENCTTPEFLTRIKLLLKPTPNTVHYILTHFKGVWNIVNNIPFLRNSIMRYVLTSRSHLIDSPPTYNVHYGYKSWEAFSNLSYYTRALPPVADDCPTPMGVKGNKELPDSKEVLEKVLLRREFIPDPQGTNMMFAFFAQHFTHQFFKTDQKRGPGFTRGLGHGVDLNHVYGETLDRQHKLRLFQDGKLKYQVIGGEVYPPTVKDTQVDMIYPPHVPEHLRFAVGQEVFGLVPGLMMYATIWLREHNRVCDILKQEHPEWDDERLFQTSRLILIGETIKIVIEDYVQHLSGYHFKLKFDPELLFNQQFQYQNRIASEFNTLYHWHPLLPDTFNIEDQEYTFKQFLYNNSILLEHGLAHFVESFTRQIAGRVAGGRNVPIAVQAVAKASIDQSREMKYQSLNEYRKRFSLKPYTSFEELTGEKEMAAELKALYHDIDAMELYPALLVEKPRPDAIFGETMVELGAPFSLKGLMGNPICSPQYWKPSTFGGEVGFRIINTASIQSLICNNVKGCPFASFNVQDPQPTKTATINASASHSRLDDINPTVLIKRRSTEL
T1 sequence (Q63921 whole entry): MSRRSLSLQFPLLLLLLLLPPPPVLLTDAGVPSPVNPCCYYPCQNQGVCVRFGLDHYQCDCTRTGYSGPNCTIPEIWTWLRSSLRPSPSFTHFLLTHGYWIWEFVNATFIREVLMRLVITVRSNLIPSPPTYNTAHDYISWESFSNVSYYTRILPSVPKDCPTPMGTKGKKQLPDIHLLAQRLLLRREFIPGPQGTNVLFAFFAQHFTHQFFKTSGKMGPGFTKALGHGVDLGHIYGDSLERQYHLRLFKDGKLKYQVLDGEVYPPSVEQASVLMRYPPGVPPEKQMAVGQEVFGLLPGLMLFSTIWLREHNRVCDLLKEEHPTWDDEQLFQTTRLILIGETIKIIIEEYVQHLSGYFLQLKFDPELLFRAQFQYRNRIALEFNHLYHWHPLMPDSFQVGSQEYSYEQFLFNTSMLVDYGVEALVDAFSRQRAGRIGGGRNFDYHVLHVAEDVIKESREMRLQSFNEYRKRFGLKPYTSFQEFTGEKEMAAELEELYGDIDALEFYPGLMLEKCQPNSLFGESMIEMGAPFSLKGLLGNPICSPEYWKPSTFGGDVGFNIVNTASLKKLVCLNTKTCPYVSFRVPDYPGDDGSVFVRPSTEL
Summary of the method: (§2)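 Rat polymorphonuclear leucocytes at 10^7 cells/mL in HBSS (Mg2+, Ca2+, 10 mM cysteine) were preincubated with compound, added in DMSO, for 10 min at 37 °C with shaking. Radiolabeled eicosanoids (5-HETE for the 5-LO pathway, TXB2 for the CO pathway) were separated by HPLC and detected with an in-line radioactivity detector. Results are given as percent change at 10 µM or 50 µM.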

[4] = molecular target: T2, Polyunsaturated fatty acid 5-lipoxygenase (Rattus norvegicus) (UniProt P12527); assay: Inhibition of 5-lipoxygenase pathway in rat polymorphonuclear assay, by ability to inhibit formation of LTB4 AT 10 uM
T2 sequence (whole entry): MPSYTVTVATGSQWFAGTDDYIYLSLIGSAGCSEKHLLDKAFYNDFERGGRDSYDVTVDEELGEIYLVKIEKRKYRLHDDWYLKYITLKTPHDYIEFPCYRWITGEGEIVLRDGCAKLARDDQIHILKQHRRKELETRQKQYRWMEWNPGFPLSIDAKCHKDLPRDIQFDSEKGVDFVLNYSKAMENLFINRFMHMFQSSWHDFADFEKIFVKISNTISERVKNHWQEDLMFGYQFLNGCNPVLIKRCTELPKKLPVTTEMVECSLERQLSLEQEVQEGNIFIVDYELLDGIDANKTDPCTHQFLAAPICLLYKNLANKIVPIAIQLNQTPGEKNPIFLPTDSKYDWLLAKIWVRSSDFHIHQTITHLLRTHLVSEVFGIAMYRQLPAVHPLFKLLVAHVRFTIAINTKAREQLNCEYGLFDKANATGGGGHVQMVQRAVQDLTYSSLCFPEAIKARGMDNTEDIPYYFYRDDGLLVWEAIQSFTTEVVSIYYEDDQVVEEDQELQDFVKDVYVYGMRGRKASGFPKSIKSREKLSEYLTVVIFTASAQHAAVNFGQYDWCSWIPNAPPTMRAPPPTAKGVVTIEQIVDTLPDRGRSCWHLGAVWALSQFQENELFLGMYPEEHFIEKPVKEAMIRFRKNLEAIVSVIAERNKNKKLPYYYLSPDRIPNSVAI

Rattus norvegicus [5] = assay: Anti-inflammatory activity by rat carrageenan edema assay (3h edema).; assay type: functional; summary of the method: as §1
Cyclooxygenase [6] = molecular target: T1, Cyclooxygenase; assay: Prostaglandin G/H synthase Inhibitory activity against rat polymorphonuclear leucocytes from female wistar rat, by using PGE-2.
[7] = molecular target: T3, Polyunsaturated fatty acid 5-lipoxygenase (Rattus norvegicus, UniProt P12527); assay: 5-lipoxygenase inhibitory activity against rat polymorphonuclear leucocytes from female wistar rat, by using 5-HETE.; summary of the method: as §2
T3 sequence (P12527 whole entry): T2 sequence (whole entry)

[8] = molecular target: T3, Polyunsaturated fatty acid 5-lipoxygenase; assay: 5-lipoxygenase inhibitory activity against rat polymorphonuclear leucocytes from female wistar rat, by using LTB4.
Rattus norvegicus [9] = species on record: Rattus norvegicus; assay: Anti-inflammatory activity by rat adjuvant Arthritis assay (uninjected paw at day 16).
[10] = molecular target: T2, Polyunsaturated fatty acid 5-lipoxygenase (Rattus norvegicus); assay: Inhibition of 5-lipoxygenase pathway in rat polymorphonuclear assay (inhibition of 5-HETE formation); summary of the method: as §2

SMILES: Cc1ccc(C(O)c2nc3c(cc2C)CCCCC3)cc1 (stereo not given)
- Change (Rattus norvegicus [1]): -58%
- Change (Rattus norvegicus [2]): -49%
- IC50 (Cyclooxygenase [3]): 33 µM
- Change [4]: -43%
- ED50 (Rattus norvegicus [5]): 40 mg/kg
- IC50 (Cyclooxygenase [6]): > 50 µM
- IC50 [7]: 27 µM
- IC50 [8]: 14 µM
- ED50 (Rattus norvegicus [9]): 30 mg/kg
- Change [10]: -49%

Reference: ChEMBL document CHEMBL1128308, “Synthesis and antiinflammatory activity of certain 5,6,7,8-tetrahydroquinolines and related compounds” (J Med Chem, 1995)
